# From ChEMBL document CHEMBL4819084, “Discovery of 3,5-dimethylisoxazole derivatives as novel, potent inhibitors for bromodomain and extraterminal domain (BET) family” (Bioorg Med Chem, 2021)
# Columns and labels:
# [1] = system: HCT-116; assay: Antiproliferative activity against human HCT-116 cells assessed as inhibition of cell proliferation at 2 uM incubated for 48 hrs by MTT assay relative to control; format: functional
# Summary of the method: (§1)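 Cryopreserved cells thawed at 37 °C, cultured one day, then seeded at 5000–10,000 cells/well in 96-well plates and left overnight to attach. Compound added at a single concentration or as a gradient series and incubated 48 h. MTT solution added and absorbance read.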
# [2] = system: CT26; assay: Antiproliferative activity against […] assessed as inhibition of cell proliferation at 2 uM incubated for 48 hrs by MTT assay relative to control; format: functional; conditions: Mus musculus; summary of the method: as §1
# [3] = system: MCF7; assay: Antiproliferative activity against human MCF7 cells assessed as inhibition of cell proliferation at 2 uM incubated for 48 hrs by MTT assay relative to control; format: functional; summary of the method: as §1
# [4] = system: HepG2; assay: Antiproliferative activity against human HepG2 cells assessed as inhibition of cell proliferation at 2 uM incubated for 48 hrs by MTT assay relative to control; format: functional; summary of the method: as §1
# [5] = biological target: Bromodomain-containing protein 4 (Homo sapiens, UniProt O60885); assay: Inhibition of BRD4-BD1 (unknown origin) preincubated for 15 mins followed by substrate addition and measured after 1 hr
# [6] = system: U-266; assay: Antiproliferative activity against human U-266 cells assessed as inhibition of cell proliferation at 0.1 uM incubated for 48 hrs by MTT assay relative to control; format: functional; summary of the method: as §1
# [7] = Cytotoxicity against human MCF-10A cells assessed as inhibition of cell proliferation at 2 uM incubated for 48 hrs by MTT assay; format: cell-based; summary of the method: as §1
# [8] = system: U-266; assay: Antiproliferative activity against human U-266 cells assessed as inhibition of cell proliferation incubated for 48 hrs by MTT assay; format: functional, cell-based; conditions: U-266, 48 h; summary of the method: as §1
# [9] = system: CT26; assay: Antiproliferative activity against […] assessed as inhibition of cell proliferation incubated for 48 hrs by MTT assay; format: functional, cell-based; conditions: Mus musculus, CT26, 48 h; summary of the method: as §1
# [10] = system: HepG2; assay: Antiproliferative activity against human HepG2 cells assessed as inhibition of cell proliferation incubated for 48 hrs by MTT assay; format: functional, cell-based; conditions: HepG2, 48 h; summary of the method: as §1
SMILES,inhibition at 2 µM [1] [%],inhibition at 2 µM [2] [%],inhibition at 2 µM [3] [%],inhibition at 2 µM [4] [%],IC50 [5] [µM],inhibition at 0.1 µM [6] [%],"inhibition at 48 h, 2 µM [7] [%]",IC50 [8] [µM],IC50 [9] [µM],IC50 [10] [µM]
Cc1noc(C)c1-c1ccc2c(c1)C(c1ccccc1)N(CC(=O)N1CCN(c3ccc4nnc(Cl)n4n3)CC1)C(=O)N2C (stereo not given),48.9,27.5,33.4,28.5,0.0056,19.8,10.9,,,
Cc1sc2c(c1C)C(c1ccc(Cl)cc1)=N[C@@H](CC(=O)OC(C)(C)C)c1nnc(C)n1-2,30.3,37.9,35.4,22.2,,35.7,6.5,3.45,28.7,18.4
Cc1noc(C)c1-c1ccc2c(c1)C(c1ccccc1)N(Cc1nnc(-c3ccccc3)s1)C(=O)N2C (stereo not given),26.9,28.1,35.7,35.2,0.074,20.3,3.3,,,
Cc1noc(C)c1-c1ccc2c(c1)C(c1ccccc1)N(CCCCCC(=O)N1CCN(c3ccc4nnc(Cl)n4n3)CC1)C(=O)N2C (stereo not given),38.4,25.1,33.6,30.7,0.0092,31.3,14.7,,,
Cc1noc(C)c1-c1ccc2c(c1)C(c1ccccc1)N(CCCCCCCC(=O)N1CCN(c3ccc4nnc(Cl)n4n3)CC1)C(=O)N2C (stereo not given),14.1,8.8,28.7,13.6,0.037,8.5,0.5,,,
Cc1noc(C)c1-c1ccc2c(c1)C(c1ccccc1)N(Cc1ncc(-c3ccccc3)o1)C(=O)N2C (stereo not given),30,21.2,34,50.6,0.105,15.1,3.7,,,
Cc1noc(C)c1-c1ccc2c(c1)C(c1ccccc1)N(Cc1csc(-c3ccccc3)n1)C(=O)N2C (stereo not given),28.4,23.5,17.5,34,,10.4,4.4,,,
Cc1noc(C)c1-c1ccc2c(c1)C(c1ccccc1)N(Cc1nc(-c3ccc(F)cc3)cs1)C(=O)N2C (stereo not given),33.3,16.4,27.4,41.1,,12.6,8.5,,,
Cc1noc(C)c1-c1ccc2c(c1)C(c1ccccc1)NC(=O)N2C (stereo not given),27.8,44,33.5,32.5,0.053,13.1,6.8,35.4,36,18.8
Cc1noc(C)c1-c1ccc2c(c1)C(c1ccccc1)N(CCCCCN1CCN(c3ccc4nnc(Cl)n4n3)CC1)C(=O)N2C (stereo not given),39,33.8,33.4,39.8,0.0088,48.4,9.3,1.99,11.8,14
Cc1noc(C)c1-c1ccc2c(c1)C(c1ccccc1)N(CCOCCN1CCN(c3ccc4nnc(Cl)n4n3)CC1)C(=O)N2C (stereo not given),18.7,25.1,34.7,36.7,0.012,29.5,6,3.05,22.9,21
Cc1nc(-c2ccc(F)cc2)sc1CN1C(=O)N(C)c2ccc(-c3c(C)noc3C)cc2C1c1ccccc1 (stereo not given),26,28.8,33.4,26.4,,10,6.5,,,
Cc1nc(-c2ccccc2)sc1CN1C(=O)N(C)c2ccc(-c3c(C)noc3C)cc2C1c1ccccc1 (stereo not given),28.3,20.1,35.1,29.2,,7.19,4.9,,,
Cc1noc(C)c1-c1ccc2c(c1)C(c1ccccc1)N(Cc1nc(-c3ccccc3)cs1)C(=O)N2C (stereo not given),26.7,15.5,29.1,44.5,,12.7,2.7,,,
Cc1noc(C)c1-c1ccc2c(c1)C(c1ccccc1)N(Cc1nnc(-c3ccccc3)o1)C(=O)N2C (stereo not given),31.4,30.1,34.1,34.7,0.055,26.7,12.4,3.45,21.2,19.5
Cc1noc(C)c1-c1ccc2c(c1)C(c1ccccc1)N(CCCCBr)C(=O)N2C (stereo not given),,,,,0.013,,,,,
Cc1noc(C)c1-c1ccc2c(c1)C(c1ccccc1)N(Cc1nnc(-c3ccc(F)cc3)o1)C(=O)N2C (stereo not given),36.6,24,26.7,52.8,0.058,26.8,0.7,,,
CCS(=O)(=O)Nc1ccc(Oc2ccc(F)cc2F)c(-c2cn(C)c(=O)c3[nH]ccc23)c1 [MIVEBRESIB],,,,,,,,2.03,48.3,
Cc1noc(C)c1-c1ccc2c(c1)C(c1ccccc1)N(CCCCCCN1CCN(c3ccc4nnc(Cl)n4n3)CC1)C(=O)N2C (stereo not given),44.7,20.3,33.1,51.9,0.0031,45.5,5.3,2.12,7.95,9.45
Cc1noc(C)c1-c1ccc2c(c1)C(c1ccccc1)N(Cc1csc(-c3ccc(F)cc3)n1)C(=O)N2C (stereo not given),31.8,17,37.9,31.3,,8.4,6.8,,,
